# Measured values published in PubChem BioAssay.
# Activity calls are given as the source filed them.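 How the source made its calls, unless noted: active means viability at or under a set limit in both replicates, limit being median viability minus 3 SD (cut at about 48% in these data, passing the limit was not always enough); inconclusive means at or under the limit in just one replicate; inactive means at or above the limit in both replicates.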
# Experiments:
# [1] = reducers of endogenous Her2 protein level, primary screen, SKBR3 breast tumor cells, AlphaScreen, ATP viability (AID 461;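 active means Her2 level under about 52% in both replicate screens, with viability over 70% of control, limit read from the data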;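 on Her2 level: lower value means less Her2 protein in the cells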;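 on viability: percent of carrier control wells set as 100% viability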); details: 18-24 h, measured here: SKBR3 viability, ATP luminescence, at 10 µM
# [2] = molecular target: Receptor tyrosine-protein kinase erbB-2 (Homo sapiens) (UniProt P04626); assay: as above; details: 18-24 h, at 10 µM, stronger effect = lower value
# Chain of Receptor tyrosine-protein kinase erbB-2 (Homo sapiens) (P04626 whole entry, looked up): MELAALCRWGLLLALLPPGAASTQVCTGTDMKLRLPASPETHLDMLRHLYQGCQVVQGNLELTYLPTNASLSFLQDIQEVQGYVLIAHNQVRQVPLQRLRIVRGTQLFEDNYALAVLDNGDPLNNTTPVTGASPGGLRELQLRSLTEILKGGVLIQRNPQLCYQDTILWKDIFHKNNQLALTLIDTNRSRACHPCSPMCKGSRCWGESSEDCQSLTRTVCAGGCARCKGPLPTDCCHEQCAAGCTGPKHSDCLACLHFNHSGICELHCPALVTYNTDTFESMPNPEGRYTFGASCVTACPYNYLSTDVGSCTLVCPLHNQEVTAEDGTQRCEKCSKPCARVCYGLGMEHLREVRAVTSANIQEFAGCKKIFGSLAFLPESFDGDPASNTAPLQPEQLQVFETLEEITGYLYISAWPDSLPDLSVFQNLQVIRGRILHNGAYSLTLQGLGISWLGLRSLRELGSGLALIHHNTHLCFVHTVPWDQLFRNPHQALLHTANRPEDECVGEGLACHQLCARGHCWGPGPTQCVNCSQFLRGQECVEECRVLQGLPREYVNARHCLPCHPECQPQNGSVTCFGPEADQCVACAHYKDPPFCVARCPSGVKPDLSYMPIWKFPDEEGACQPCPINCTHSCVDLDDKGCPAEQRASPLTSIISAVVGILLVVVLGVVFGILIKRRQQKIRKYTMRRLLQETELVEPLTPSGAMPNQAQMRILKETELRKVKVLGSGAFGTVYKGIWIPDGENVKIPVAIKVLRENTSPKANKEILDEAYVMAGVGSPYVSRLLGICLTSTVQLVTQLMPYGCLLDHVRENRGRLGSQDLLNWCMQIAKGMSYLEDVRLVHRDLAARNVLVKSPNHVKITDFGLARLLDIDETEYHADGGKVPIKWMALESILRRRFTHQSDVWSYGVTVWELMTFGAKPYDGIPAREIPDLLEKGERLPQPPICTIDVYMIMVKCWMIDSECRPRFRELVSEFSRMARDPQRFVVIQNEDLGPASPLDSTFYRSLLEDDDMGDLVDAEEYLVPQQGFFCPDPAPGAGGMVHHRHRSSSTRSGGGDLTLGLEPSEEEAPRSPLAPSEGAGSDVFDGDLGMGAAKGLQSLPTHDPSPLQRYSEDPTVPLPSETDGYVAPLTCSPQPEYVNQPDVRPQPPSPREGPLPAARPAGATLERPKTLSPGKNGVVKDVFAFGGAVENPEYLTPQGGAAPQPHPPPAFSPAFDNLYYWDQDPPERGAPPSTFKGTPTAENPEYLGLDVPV
# [3] = SK-BR-3 cell growth inhibitors, pilot screen, 24 h, human (AID 572;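 active means viability at or below 10% of carrier control in both of two separate runs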;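 further: compound exposure lasted between 18 and 24 h rather than exactly 24 h; 100% = carrier-treated control wells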); details: SK-BR-3 viability, CellTiter-Glo luminescence, at 10 µM, stronger effect = lower value
# [4] = HUVEC growth inhibition – cell-based, human, primary screen (AID 575;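 active means viability at or below 30% in both replicate assays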;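 further: 100% = median of untreated cell wells with 0.1% DMSO on each plate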); details: HUVEC proliferation, CellTiter-Glo luminescence, 72 h; at 10 µM; stronger effect = lower value
# Method in brief: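 Timing: 72 h treatment at 37 °C; material: HUVEC primary cells; technique: CellTiter-Glo luminescence measuring cellular ATP; controls: vehicle and MePR control wells; measure: percent of median DMSO-control luminescence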
# [5] = growth inhibitors of H69AR lung tumor, primary screen, human, duplicate replicates (AID 580); details: H69AR lung tumor cells viability, ATP luminescence, 72 h; at 10 µM; stronger effect = lower value;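 further: 100% = mean luminescence of untreated wells and 0% = no signal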
# [6] = reversal of MRP1-mediated doxorubicin resistance, pilot screen, H69AR cells, doxorubicin co-treatment (AID 601;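 active means viability loss from added drug above about 55%, and viability with drug at most 40%, in both replicates, limit read from the data, passing the limit was not always enough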); details: CellTiter-Glo, 72 h, at 10 µM; for differential viability (reversal): stronger effect = higher value
# [7] = 384-well plate pilot, post-Golgi transport modulator project, inhibition of yeast transport mutant growth (AID 636; in the data active means inhibition above about 31%); details: absorbance 615 nm, about 18 h, stronger effect = higher value
# [8] = growth suppression of yeast trafficking mutant, preliminary HTS, modulators of trafficking downstream of Golgi apparatus project, 1536-format plate, OD 615 nm (AID 637; in the data active means inhibition above about 30%); details: yeast transport mutant growth, absorbance 615 nm, 18 h; stronger effect = higher value
# [9] = H69AR cells + 2 uM doxorubicin, measured here: viability with 2 uM doxorubicin, stronger effect = lower value
# [10] = H69AR cells, compound alone cytotoxicity
Structure (SMILES),viability [1] [%],Her2 level [2],viability [3],viability [4],viability [5],differential viability (reversal) ([6]; H69AR cells + 2 uM doxorubicin),"viability [6, 9] [%]","viability [6, 10] [%]",inhibition [7],inhibition [8]
CC(C)(C)C(=O)CCN1C(=O)C2(OCCO2)c2ccccc21,104,106% (inactive),104% (inactive),83.9% (inactive),103% (inactive),9.06% (inactive),94.1,103,-1.82% (inactive),-2.3% (inactive)
CCOCCCNc1ncnc2c1[nH]c1ccccc12,99,96.5% (inactive),99% (inactive),89.5% (inactive),90.3% (inactive),-13.3% (inactive),104,90.3,-2.63% (inactive),1.31% (inactive)
O=C1CCNc2cc3ccccc3cc21,73.5,84% (inactive),73.5% (inactive),61.7% (inactive),70.5% (inactive),0.425% (inactive),70,70.5,-8.9% (inactive),1.27% (inactive)
CCCCn1c(=O)[nH]c(=O)c2c1nc(-c1ccncc1)n2CCOC,108,116% (inactive),108% (inactive),90.5% (inactive),94.2% (inactive),1.93% (inactive),92.2,94.2,1.43% (inactive),-6.5% (inactive)
CCOc1cc(C)c(Cl)cc1S(=O)(=O)N(C)C,106,90.5% (inactive),106% (inactive),103% (inactive),95.4% (inactive),8.76% (inactive),86.6,95.4,-3.03% (inactive),-2.1% (inactive)
CCOC(=O)c1ccccc1NC(=O)CSc1nnc(COc2ccccc2C)n1C,63,89% (inactive),63% (inactive),82.6% (inactive),78.7% (inactive),5.67% (inactive),73,78.7,-3.08% (inactive),-9.17% (inactive)
Cc1ccc(NC(=O)c2cc(S(=O)(=O)N3CCC4(CC3)OCCO4)ccc2F)cc1,101,143% (inactive),101% (inactive),90.7% (inactive),99.3% (inactive),2.58% (inactive),96.7,99.3,1.97% (inactive),-11% (inactive)
CCSc1ncc(C#N)c(=O)[nH]1,117,119% (inactive),117% (inactive),96.5% (inactive),95% (inactive),-2.66% (inactive),97.6,95,-7.76% (inactive),-3.28% (inactive)
Cc1nc(SCc2ccc(Br)cc2)[nH]c(=O)c1C,83.5,85.5% (inactive),83.5% (inactive),60.7% (inactive),92.1% (inactive),9.71% (inactive),82.4,92.1,-5.14% (inactive),0.82% (inactive)
c1ccc2c(c1)CNc1ccccc1C2,97.5,90.5% (inactive),97.5% (inactive),73.5% (inactive),93.1% (inactive),-4.85% (inactive),98,93.1,-3.87% (inactive),-3.71% (inactive)
COCCNC(=O)c1ccc2c(c1)nc(C)n2-c1cccc(F)c1,129,79.5% (inactive),129% (inactive),92.7% (inactive),90.5% (inactive),-0.17% (inactive),90.6,90.5,-0.92% (inactive),4.35% (inactive)
CC(Oc1ccc(Cl)cc1Cl)C(=O)Nc1ncccn1 (stereo not given),93.5,108% (inactive),93.5% (inactive),99.6% (inactive),97.2% (inactive),9.42% (inactive),87.7,97.2,-1.17% (inactive),-11% (inactive)
O=S(=O)(NCC(c1cccnc1)N1CCN(c2ccccc2)CC1)c1cc(F)ccc1F (stereo not given),98.5,87% (inactive),98.5% (inactive),81.5% (inactive),86.4% (inactive),-8.3% (inactive),94.7,86.4,5.19% (inactive),92% (active)
Cc1csc2nc(CSc3nc4ccccc4o3)c(Br)n12,84.5,60% (inactive),84.5% (inactive),85.6% (inactive),83% (inactive),3.21% (inactive),79.8,83,-3.87% (inactive),10.5% (inactive)
O=C(Nc1cccc(O)c1)c1ccccc1,93,123% (inactive),93% (inactive),78% (inactive),95.2% (inactive),-7.51% (inactive),103,95.2,-5% (inactive),-7.05% (inactive)
Cc1cnc(SCCc2ccncc2)nc1C,97,109% (inactive),97% (inactive),109% (inactive),86.6% (inactive),9.61% (inactive),76.9,86.6,-2.05% (inactive),5.17% (inactive)
